Assay results published in ChEMBL document CHEMBL1146004, “Effect of substitution on novel tricyclic HIV-1 integrase inhibitors” (Bioorg Med Chem Lett, 2006).
Values after ≈ are worked out from the molar mass of the structure shown.

Tests used:
[1] = biological target: Human immunodeficiency virus type 1 integrase (Human immunodeficiency virus 1, UniProt Q7ZJM1); assay: Inhibition of HIV1 integrase strand transfer activity
MT4 = assay: Cytotoxicity against human MT4 cells; format: functional
[2] = tested on: Human immunodeficiency virus 1; assay: Antiviral activity against HIV1 3B in MT4 cell line; format: functional, organism-based; conditions: Human immunodeficiency virus 1, 3B
In short: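 MT-4 cells infected with HIV-1 IIIB at moi 0.01 for 3 h, then ~1.5 × 10⁴ cells/well added to 5-fold serial drug dilutions (9 concentrations, triplicate) in culture medium; 37 °C for 5 days. Viability read by CellTiter-Glo chemiluminescence after 10 min lysis at room temperature; EC50 derived.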

physchem [3] = conditions: buffer, pH 7.3
physchem [4] = conditions: buffer, pH 2.2

Sequence of Human immunodeficiency virus type 1 integrase (Q7ZJM1 whole entry): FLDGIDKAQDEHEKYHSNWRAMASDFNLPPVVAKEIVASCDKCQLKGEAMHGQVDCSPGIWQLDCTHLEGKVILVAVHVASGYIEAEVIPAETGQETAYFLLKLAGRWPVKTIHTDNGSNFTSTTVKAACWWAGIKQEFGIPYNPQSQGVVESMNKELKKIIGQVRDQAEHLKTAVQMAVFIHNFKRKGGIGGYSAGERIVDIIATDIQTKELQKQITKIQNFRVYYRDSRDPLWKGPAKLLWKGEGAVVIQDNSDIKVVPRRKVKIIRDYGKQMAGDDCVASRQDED

SMILES: COc1c2c(c(O)c3ncccc13)C(=O)N(Cc1ccc(F)cc1)C2
- IC50 [1]: 60 nM
- CC50 (MT4): 5100 nM

SMILES: COC(=O)CCSC1c2c(c(O)c3ncccc3c2OC)C(=O)N1Cc1ccc(F)cc1 (configuration not stated)
- IC50 [1]: 310 nM
- CC50 (MT4): 2800 nM
- EC50 [2]: 430 nM

SMILES: O=C1c2c(c(O)c3ncccc3c2O)C(=O)N1Cc1ccc(F)cc1
- IC50 [1]: 80 nM
- CC50 (MT4): 19000 nM
- EC50 [2]: 7500 nM
- solubility (physchem [3]): < 1.4 µM
- solubility (physchem [4]): < 1.4 µM

SMILES: COc1c2c(c(O)c3ncccc13)C(=O)N(Cc1ccc(F)cc1)C2O (configuration not stated)
- IC50 [1]: 36 nM
- CC50 (MT4): 9740 nM
- EC50 [2]: 256 nM

SMILES: COc1c2c(c(O)c3ncccc13)C(=O)N(Cc1ccc(F)cc1)C21CC1
- IC50 [1]: 7 nM
- CC50 (MT4): 3300 nM
- EC50 [2]: 124 nM
- solubility (physchem [3]): 26 µM (≈ 9.47 µg/mL)
- solubility (physchem [4]): 49 µM (≈ 17.9 µg/mL)

SMILES: COc1c2c(c(O)c3ncccc13)C(=O)N(Cc1ccc(F)cc1)C2SCCC(=O)O (configuration not stated)
- IC50 [1]: 295 nM
- CC50 (MT4): 24000 nM
- EC50 [2]: 3400 nM

SMILES: C=C1c2c(c(O)c3ncccc3c2OC)C(=O)N1Cc1ccc(F)cc1
- IC50 [1]: 150 nM
- CC50 (MT4): 6100 nM
- EC50 [2]: 375 nM

SMILES: CN(C)S(=O)(=O)Oc1c2c(c(O)c3ncccc13)C(=O)N(Cc1ccc(F)cc1)C2
- IC50 [1]: 255 nM
- CC50 (MT4): 1400 nM
- solubility (physchem [3]): < 2.3 µM
- solubility (physchem [4]): 7 µM (≈ 3.02 µg/mL)

SMILES: COc1c2c(c(O)c3ncccc13)C(=O)N(Cc1ccc(F)cc1)C2C (configuration not stated)
- IC50 [1]: 88 nM
- CC50 (MT4): 1600 nM
- EC50 [2]: 77 nM
- solubility (physchem [3]): 3 µM (≈ 1.06 µg/mL)
- solubility (physchem [4]): 193 µM (≈ 68 µg/mL)

SMILES: C=C1c2c(c(O)c3ncccc3c2OS(=O)(=O)N(C)C)C(=O)N1Cc1ccc(F)cc1
- IC50 [1]: 420 nM
- CC50 (MT4): 1650 nM
- EC50 [2]: 52 nM
- solubility (physchem [3]): < 1 µM
- solubility (physchem [4]): < 1 µM

SMILES: CC1c2c(c(O)c3ncccc3c2OS(=O)(=O)N(C)C)C(=O)N1Cc1ccc(F)cc1 (configuration not stated)
- IC50 [1]: 815 nM
- CC50 (MT4): 755 nM
- EC50 [2]: 8 nM
- solubility (physchem [3]): 2 µM (≈ 0.891 µg/mL)
- solubility (physchem [4]): 11 µM (≈ 4.9 µg/mL)

SMILES: CN(C)S(=O)(=O)Oc1c2c(c(O)c3ncccc13)C(=O)N(Cc1ccc(F)cc1)C21CC1
- IC50 [1]: 357 nM
- CC50 (MT4): 14200 nM
- EC50 [2]: 443 nM
- solubility (physchem [3]): 2.1 µM (≈ 0.961 µg/mL)
- solubility (physchem [4]): 11 µM (≈ 5.03 µg/mL)

SMILES: COc1c2c(c(O)c3ncccc13)C(=O)N(Cc1ccc(F)cc1)C2(C)C
- IC50 [1]: 210 nM
- CC50 (MT4): 427 nM
- EC50 [2]: 1110 nM

SMILES: COc1c2c(c(O)c3ncccc13)C(=O)N(Cc1ccc(F)cc1)C2OC (configuration not stated)
- IC50 [1]: 64 nM
- CC50 (MT4): 11400 nM
- EC50 [2]: 415 nM

SMILES: COc1c2c(c(O)c3ncccc13)C(=O)N(Cc1ccc(F)cc1)C2SCCC(=O)N1CCNCC1 (configuration not stated)
- IC50 [1]: 59 nM
- CC50 (MT4): 5250 nM
- EC50 [2]: 685 nM
